Compound activity from PubChem.
A selection: hits, their analogues and other compounds. The true share with any hit is near 1.3%.
PDI turbidity = blocks human protein disulfide isomerase activity; actives 0.052% (n = 350,000); P07237; inhibition, % at 10 µM; AID 588391; PDI insulin aggregation turbidity, A650, 90 min;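 active means mean inhibition across replicates of 30% or more, whatever share of single replicates reach that level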
SIRT5 inh = inhibitors of human sirtuin-5 desuccinylase | Q9NXA8 | Purified SirT5, succinyl-peptide AMC, trypsin-coupled fluorescence | inhibition, % at 15 µM | actives 1.1% (n = 330,000) | AID 652115; in the data active means inhibition above about 15%
AF4-AF9 inh = inhibitors of human MLL-AF4/AF9 interaction; inhibition, % at 10 µM; P42568; actives 0.47% (n = 350,000); AlphaScreen, biotin-AF4 peptide binding to FLAG-AF9;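 active means every replicate reaching a set inhibition limit, whatever the replicate mean, cut at about 25% in these data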
Target sequence (P42568 whole entry, looked up): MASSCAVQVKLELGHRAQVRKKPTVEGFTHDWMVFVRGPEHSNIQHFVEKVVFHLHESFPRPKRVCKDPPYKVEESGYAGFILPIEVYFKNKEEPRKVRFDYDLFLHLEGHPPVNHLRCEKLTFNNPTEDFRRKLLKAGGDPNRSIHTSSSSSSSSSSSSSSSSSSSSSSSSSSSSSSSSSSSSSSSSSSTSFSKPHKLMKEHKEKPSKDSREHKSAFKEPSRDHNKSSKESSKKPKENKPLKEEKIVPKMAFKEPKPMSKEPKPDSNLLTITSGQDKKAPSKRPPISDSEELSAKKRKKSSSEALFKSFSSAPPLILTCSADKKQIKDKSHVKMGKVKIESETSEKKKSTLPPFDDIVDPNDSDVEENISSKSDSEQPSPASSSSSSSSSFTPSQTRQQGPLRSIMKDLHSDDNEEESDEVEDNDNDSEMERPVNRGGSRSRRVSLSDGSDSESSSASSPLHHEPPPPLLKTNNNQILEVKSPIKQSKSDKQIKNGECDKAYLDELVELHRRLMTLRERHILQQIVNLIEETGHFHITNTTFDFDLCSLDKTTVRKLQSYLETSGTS
FN deposition inh = fibronectin deposition inhibition; actives 0.086% (n = 350,000); inhibition, % at 12.6 µM; AH1F fibroblasts, Alexa488-fibronectin deposition fluorescence, overnight;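 active means mean inhibition across replicates of 30% or more, regardless of how many single replicates reach that level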
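Measured by – fluorescence 485/525 nm · System – AH1F fibroblast monolayer, labelled fibronectin deposition · Amount – 10000 cells per well · Buffer or medium – serum-reduced DMEM (2% serum) · Doses – single dose, pinned · Also added – fluorescent fibronectin at 24 nM final · Schedule – 1 h cell attachment, overnight exposure to compound and label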
ERp5 block = blocks human ERp5 reductase activity on insulin; actives 0.05% (n = 350,000); ERp5 insulin aggregation, absorbance 650 nm, 90 min; inhibition, % at 9.99 µM; Q15084;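 active means mean replicate inhibition above about 25%, with every replicate also reaching it, limit read from the data, passing the limit was not always enough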
Large screens that a line does not name were inactive; ! = not active in a repeat.

CC=Cc1ccc2n(c1=O)C[C@@H]1[C@@H](CO)[C@H](C(=O)NCCC)N(C(=O)CC3CC3)[C@H]21 (mixture of isomers)	none (no result: PDI turbidity, FN deposition inh)
Nc1ccc(NC(=O)c2ccc(C(=O)Nc3ccc(N)cc3)cc2)cc1	none
C[C@H]1CN([C@@H](C)CO)S(=O)(=O)c2ccc(C#CC3CC3)cc2O[C@H]1CN(C)Cc1ccc(F)cc1	none (no result: PDI turbidity)
C[C@@H]1CN([C@@H](C)CO)C(=O)c2cccc(NC(=O)c3ccc(-c4nccs4)cc3)c2O[C@@H]1CN(C)Cc1ccc(C(F)(F)F)cc1	SIRT5 inh 26 (no result: PDI turbidity, FN deposition inh)
COc1ccc(S(=O)(=O)N2CCCCC2c2cc(C(=O)Nc3ccc4c(c3)OCO4)no2)cc1 (stereo unspecified)	FN deposition inh 35
CCCCCCn1c(=O)n2n(c1=O)[C@@H]1CN(S(=O)(=O)c3ccc(C)cc3)C[C@]1(O)[C@@H](OC(=O)NCc1ccccc1)C2	SIRT5 inh 20
C[C@H](CO)N1C[C@H](C)[C@@H](CN(C)C(=O)Nc2ccccc2)Oc2cc(C#C[C@@H](C)O)ccc2S1(=O)=O	none (no result: PDI turbidity)
C[C@@H]1CCCCO[C@@H](CN(C)C(=O)C2CCCCC2)[C@H](C)CN([C@@H](C)CO)C(=O)c2cc(NC(=O)Nc3ccc(F)cc3)ccc2O1	SIRT5 inh 19 (no result: PDI turbidity, FN deposition inh)
CN1CCN(C(=O)C2=C[C@@H](c3ccc(C(F)(F)F)cc3)C[C@@H](OCc3ccc(CO)cc3)O2)CC1	none
CC(C)(C)c1ccc(NC(=O)C2=CC=CN3CCS(=O)(=O)N=C23)cc1	none
CN=c1scc(-c2ccc(F)cc2)n1/N=C/c1ccc(O)c(O)c1	AF4-AF9 inh 59
C[C@@H]1CN([C@H](C)CO)C(=O)c2cc(N(C)C)ccc2O[C@@H]1CN(C)Cc1ccccc1	none (no result: PDI turbidity, FN deposition inh)
COc1ccccc1N1CCN(C(=O)CSc2nc(-c3ccccc3)cc(=O)[nH]2)CC1	none (no result: SIRT5 inh, AF4-AF9 inh, FN deposition inh, ERp5 block)
O=C(c1coc2ccc(O)c(CN3CCOCC3)c12)C1CC1	none (no result: SIRT5 inh, AF4-AF9 inh, ERp5 block)
O=C(C1=C[C@@H](C2CCCCC2)C[C@@H](OCCCCO)O1)N1CCOCC1	none
CCc1cc(CNC(=O)CCc2nnc(CCCc3ccccc3)o2)on1	SIRT5 inh 20
CCCSc1ccc([C@@H]2[C@@H]3C(=O)N(CC)C(=O)[C@@H]3[C@]3(C(=O)OC)CCCCN23)cc1OC	none (no result: SIRT5 inh)
Cc1ccc(S(=O)(=O)N(C)C[C@H]2OCCCC[C@@H](C)Oc3ccc(NS(=O)(=O)c4ccccc4)cc3C(=O)N([C@@H](C)CO)C[C@H]2C)cc1	SIRT5 inh 22 (no result: PDI turbidity, FN deposition inh)
Cc1ccn2cc(-c3ccc(NC(=O)c4ccco4)cc3)nc2c1	FN deposition inh 32 (no result: SIRT5 inh, AF4-AF9 inh, ERp5 block)
O=C(/C=C/c1ccc(Br)o1)OCc1nc2ccsc2c(=O)[nH]1	SIRT5 inh 25.3 (no result: AF4-AF9 inh, FN deposition inh)
C[C@@H]1CN([C@H](C)CO)S(=O)(=O)c2ccc(/C=C/c3ccccc3)cc2O[C@@H]1CN(C)C(=O)NC1CCCC1	SIRT5 inh 21 (no result: PDI turbidity)
CCC(C)(C)n1nnnc1C(c1cc2cc(OC)ccc2[nH]c1=O)N1CCc2ccccc21 (stereo unspecified)	none (no result: SIRT5 inh, AF4-AF9 inh, ERp5 block)
NC(N)=N/N=C/c1c(Cl)cccc1Cl	none
COc1ccccc1-c1cnc2c(c1)C(=O)N([C@H](C)CO)C[C@H](C)[C@@H](CN(C)Cc1cccc(F)c1)O2	none (no result: PDI turbidity)
COCC#Cc1cnc2c(c1)C(=O)N([C@@H](C)CO)C[C@H](C)[C@@H](CN(C)C(=O)NC1CCCC1)O2	ERp5 block 50 (no result: PDI turbidity)
CO[C@H]1CN(C)C(=O)c2ccc(NC(=O)Nc3ccc(Cl)c(Cl)c3)cc2OC[C@H](C)NC[C@@H]1C	FN deposition inh 31! (no result: PDI turbidity)
CCCCNC(=O)C1c2ccccc2OCC(=O)N1Cc1ccccn1 (stereo unspecified)	none (no result: PDI turbidity)
C[C@H](CO)N1C[C@H](C)[C@@H](CN(C)C(=O)Nc2ccc3c(c2)OCO3)OCCCC[C@H](C)Oc2ccc(NS(=O)(=O)c3ccccc3)cc2C1=O	none (no result: PDI turbidity)
C[C@H](NC(=O)[C@@H]1[C@@H](CO)[C@@H]2Cn3c(cccc3=O)[C@H]1N2Cc1ccccc1)c1ccccc1	SIRT5 inh 19.0 (no result: PDI turbidity, FN deposition inh)
C[C@@H]1CN([C@@H](C)CO)S(=O)(=O)c2ccc(/C=C/c3ccccc3)cc2O[C@@H]1CN(C)C(=O)NC1CCCC1	SIRT5 inh 20 (no result: PDI turbidity)
O=C(c1cccc(F)c1)N1CC2(C1)[C@H](c1ccccc1)[C@@H](CO)N2Cc1ccccn1	none (no result: PDI turbidity)
C/C=C/c1cnc2c(c1)C(=O)N([C@@H](C)CO)C[C@H](C)[C@@H](CN(C)C(=O)NC1CCCC1)O2	SIRT5 inh 17 (no result: PDI turbidity, FN deposition inh)
C[C@@H]1CN([C@H](C)CO)S(=O)(=O)c2ccc(C#Cc3ccc(F)cc3)cc2O[C@@H]1CN(C)S(=O)(=O)c1ccc(F)cc1	SIRT5 inh 30.0 (no result: PDI turbidity)
C[C@H](CO)N1C[C@H](C)[C@H](CN(C)CC2CC2)Oc2cc(C#Cc3ccc(F)cc3)ccc2S1(=O)=O	SIRT5 inh 16.9 (no result: PDI turbidity)
CC1(C)CC(=O)C2=C(C1)N(c1ccc(F)cc1)C(=O)CC2c1ccccc1 (stereo unspecified)	none (no result: SIRT5 inh, AF4-AF9 inh, ERp5 block)
CN(CCCn1ccc(NC(=O)OCc2ccccc2)nc1=O)Cc1ccco1	SIRT5 inh 25 (no result: FN deposition inh)
C[C@H]1C(C(=O)N(C)C2CCCCC2)=Cc2c(n(-c3ccc(F)cc3)c(=O)n2CCCOc2ccccc2)C=C1c1ccccc1	AF4-AF9 inh 84 (no result: PDI turbidity, SIRT5 inh)
C[C@@H]1CCCCO[C@H](CN(C)C(=O)CCCN(C)C)[C@@H](C)CN([C@H](C)CO)C(=O)c2cc(NS(=O)(=O)c3ccccc3)ccc2O1	none (no result: PDI turbidity)
Cc1ccc(S(=O)(=O)Nc2ccc3c(c2)C(=O)N([C@@H](C)CO)C[C@@H](C)[C@H](CN(C)S(=O)(=O)c2ccccc2)OCCCC[C@H](C)O3)cc1	none (no result: PDI turbidity)
C[C@@H]1CCCCO[C@@H](CN(C)CC2CCCCC2)[C@H](C)CN([C@H](C)CO)C(=O)c2cc(NC(=O)CCCCCC(=O)Nc3ccccc3N)ccc2O1	SIRT5 inh 20 (no result: PDI turbidity, FN deposition inh)
Cn1nnnc1Sc1ccc([N+](=O)[O-])cc1Cl	SIRT5 inh 17 (no result: FN deposition inh)
C[C@H](CO)N1C[C@H](C)[C@H](CN(C)C(=O)Nc2ccc(F)cc2)Oc2cc(/C=C/c3ccccc3)ccc2S1(=O)=O	SIRT5 inh 21 (no result: PDI turbidity, FN deposition inh)
O=C(Nc1cc(F)ccc1F)N1C[C@H]2[C@@H](c3ccccc31)[C@H](CO)N2Cc1ccncc1	none (no result: PDI turbidity, FN deposition inh)
COc1ccc(S(=O)(=O)N(C)C[C@@H]2Oc3cc(C#CC4CCCC4)ccc3S(=O)(=O)N([C@H](C)CO)C[C@H]2C)cc1	SIRT5 inh 19.1 (no result: PDI turbidity)
CCC(=O)N[C@H]1C[C@@H]2O[C@@H](CO)CC[C@@H]2O[C@@H]1CCc1ccc(C#CCc2ccccc2)cc1	none (no result: PDI turbidity, FN deposition inh)
O=C(c1ccc(Cl)c([N+](=O)[O-])c1)N(c1ccccn1)c1ccccn1	none (no result: SIRT5 inh)
CCN(CCNCC(O)COCc1ccc(Cl)cc1)c1cccc(C)c1 (stereo unspecified)	AF4-AF9 inh 29
COc1ccc(-n2c(SCC(=O)c3ccc[nH]3)nnc2-c2ccccc2)cc1	none (no result: SIRT5 inh, AF4-AF9 inh, ERp5 block)
CCOc1ccc(N(CC(=O)Nc2ccc(OC)cc2)C2=NC3CS(=O)(=O)CC3S2)cc1 (stereo unspecified)	none (no result: PDI turbidity)
